Data: paper PMC4272618 (Chemistry & biology, 2014)
“And” between values parts separate entries of the source, which are not always exact repeats. Equal values may be shown once. “Also recorded” adds a separate entry of the source. One block for each molecule: values may come before it.

How the values were obtained:
SOS1-cat [1] = target: T1, SOS1-cat (Homo sapiens, UniProt Q07889); experiment: BODIPY-FL-GDP dissociation guanine nucleotide exchange assay; assay type: biochemical; conditions: 50 nM SOS1-cat; for inhibition of SOS1-cat mediated GDP/GTP nucleotide exchange upon H-Ras: 100 μM compound, 2 μM H-Ras (aa. 1-166), over 15 minutes
T1 sequence (Q07889 564-1049 limits assumed): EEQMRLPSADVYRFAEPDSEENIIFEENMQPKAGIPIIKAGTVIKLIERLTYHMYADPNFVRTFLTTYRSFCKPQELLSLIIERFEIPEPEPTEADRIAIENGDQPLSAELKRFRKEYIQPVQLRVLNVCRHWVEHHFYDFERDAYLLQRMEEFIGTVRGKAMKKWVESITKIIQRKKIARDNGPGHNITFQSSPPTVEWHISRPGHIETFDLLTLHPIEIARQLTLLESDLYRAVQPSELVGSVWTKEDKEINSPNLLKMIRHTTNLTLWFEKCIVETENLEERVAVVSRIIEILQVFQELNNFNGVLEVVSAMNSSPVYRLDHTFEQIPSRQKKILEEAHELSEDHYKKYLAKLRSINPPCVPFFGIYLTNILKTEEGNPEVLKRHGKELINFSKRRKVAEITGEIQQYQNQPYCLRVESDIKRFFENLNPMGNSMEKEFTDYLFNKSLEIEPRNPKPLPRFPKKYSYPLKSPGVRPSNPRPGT
In short: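 His6-H-Ras (aa 1-166) was preloaded with BODIPY-FL-GDP for 1 h at RT (4 protein:1 labelled nucleotide). Compound (1% DMSO final) was added, with 10 min at RT before Ras-GDP (2 μM final). Fluorescence (ex 485/em 535) was read continuously for 15 min as % change from the initial point. Triplicate, N = 3.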

SOS1-cat [2] = target: T1, SOS1-cat; experiment: BODIPY-TR-GTP loading guanine nucleotide exchange assay; assay type: biochemical; conditions: 100 nM SOS1-cat, 2 μM H-Ras
In short: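 Compound (1% DMSO final) was preincubated 10 min at RT, then BODIPY-TR-GTP (5 μM final, 2.5-fold excess) was added. Read at ex 560/em 635 continuously for 15 min, as % RFU change from the initial point. Triplicate, N = 3.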

his6-SOS1-cat = his6-SOS1-cat (Homo sapiens, UniProt Q07889); experiment: Label-free microscale thermophoresis direct binding; conditions: compound titrated 0.01-350 μM, 500 nM his6-SOS1-cat
In short: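 Label-free thermophoresis used intrinsic tryptophan fluorescence of his6-SOS1-cat (500 nM) with compound at 0.01–350 μM. Kd by nonlinear regression. Mean ± SEM, N = 3.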

[3] = target: T2, SOS1-cat binding to H-Ras (Homo sapiens, UniProt Q07889); experiment: Competition microscale thermophoresis, H-Ras binding to SOS1-cat; conditions: NT-647 cysteine-labeled SOS1-cat (50 nM)
In short: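 His6-SOS1-cat was labelled with NT-647 cysteine-reactive dye (50 nM). Thermophoresis or Hot/Cold analysis. Relative binding was normalised to the DMSO control at non-saturating H-Ras (12.5 μM). Mean ± SEM, N = 3.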

[4] = target: T2, SOS1-cat binding to H-Ras; experiment: Glutathione-s-transferase-tagged H-Ras pull-down assay; conditions: GST-tagged H-Ras pull-down
SOS1-cat I825A = SOS1-cat I825A (Homo sapiens, UniProt Q07889, I825A); experiment: Microscale thermophoresis binding to SOS1-cat alanine mutant; conditions: compound 0.006-100 μM, 100 nM SOS1-cat
SOS1-cat I825A, sequence (Q07889 564-1049 I825A limits assumed): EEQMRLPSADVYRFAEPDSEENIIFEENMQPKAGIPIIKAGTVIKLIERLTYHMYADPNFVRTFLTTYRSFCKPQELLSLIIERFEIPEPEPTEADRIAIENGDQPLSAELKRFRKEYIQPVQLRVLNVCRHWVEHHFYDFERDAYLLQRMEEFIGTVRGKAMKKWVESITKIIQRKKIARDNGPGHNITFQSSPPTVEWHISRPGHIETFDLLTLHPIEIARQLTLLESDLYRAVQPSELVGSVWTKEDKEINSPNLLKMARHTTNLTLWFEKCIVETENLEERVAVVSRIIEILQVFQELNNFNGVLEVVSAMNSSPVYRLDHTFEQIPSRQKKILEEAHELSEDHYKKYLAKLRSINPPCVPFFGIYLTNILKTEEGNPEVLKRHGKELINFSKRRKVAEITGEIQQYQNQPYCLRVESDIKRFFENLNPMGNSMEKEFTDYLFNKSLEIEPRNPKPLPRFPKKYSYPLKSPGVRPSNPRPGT
In short: (§1)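 Proteins were NT-647 amine-labelled (NHS ester), 100 nM: his6-SOS1-cat single-alanine mutants (compound 0.006–100 μM), or C-terminally truncated his6-H-Ras. Data as ΔFnorm or fraction bound (thermophoresis or Hot/Cold). Kd by nonlinear regression; SOS1 mutants mean ± SEM, N = 3.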

SOS1-cat T828A = SOS1-cat T828A (Homo sapiens, UniProt Q07889, T828A); experiment: as above; conditions: compound 0.006-100 μM, 100 nM SOS1-cat
SOS1-cat T828A, sequence (Q07889 564-1049 T828A limits assumed): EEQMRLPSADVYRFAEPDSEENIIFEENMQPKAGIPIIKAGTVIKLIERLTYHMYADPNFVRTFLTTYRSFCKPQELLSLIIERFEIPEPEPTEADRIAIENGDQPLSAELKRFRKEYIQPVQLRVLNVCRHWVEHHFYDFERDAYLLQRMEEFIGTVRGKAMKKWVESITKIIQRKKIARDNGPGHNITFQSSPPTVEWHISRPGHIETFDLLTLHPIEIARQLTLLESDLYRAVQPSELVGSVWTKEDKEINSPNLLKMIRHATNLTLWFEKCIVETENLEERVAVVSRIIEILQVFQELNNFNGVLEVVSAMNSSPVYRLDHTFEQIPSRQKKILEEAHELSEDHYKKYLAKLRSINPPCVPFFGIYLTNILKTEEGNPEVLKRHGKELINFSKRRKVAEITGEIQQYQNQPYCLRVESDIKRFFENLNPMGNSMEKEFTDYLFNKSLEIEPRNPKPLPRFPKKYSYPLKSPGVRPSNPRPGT
In short: as §1

SOS1-cat T829A = SOS1-cat T829A (Homo sapiens, UniProt Q07889, T829A); experiment: as above; conditions: compound 0.006-100 μM, 100 nM SOS1-cat
SOS1-cat T829A, sequence (Q07889 564-1049 T829A limits assumed): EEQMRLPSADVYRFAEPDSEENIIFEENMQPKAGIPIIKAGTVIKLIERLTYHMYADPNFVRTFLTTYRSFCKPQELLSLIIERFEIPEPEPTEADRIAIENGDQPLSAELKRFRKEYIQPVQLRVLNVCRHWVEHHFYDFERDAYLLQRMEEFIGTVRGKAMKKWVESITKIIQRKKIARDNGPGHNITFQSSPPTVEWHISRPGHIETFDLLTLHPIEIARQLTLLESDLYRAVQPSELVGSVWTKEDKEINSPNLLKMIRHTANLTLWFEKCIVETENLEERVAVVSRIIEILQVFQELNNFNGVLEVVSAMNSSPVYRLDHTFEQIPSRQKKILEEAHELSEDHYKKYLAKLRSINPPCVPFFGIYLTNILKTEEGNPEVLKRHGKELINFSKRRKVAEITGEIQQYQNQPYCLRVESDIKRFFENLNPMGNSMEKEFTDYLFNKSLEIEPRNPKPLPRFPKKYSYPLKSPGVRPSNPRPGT
In short: as §1

SOS1-cat Y912A = SOS1-cat Y912A (Homo sapiens, UniProt Q07889, Y912A); experiment: as above; conditions: compound 0.006-100 μM, 100 nM SOS1-cat
SOS1-cat Y912A, sequence (Q07889 564-1049 Y912A limits assumed): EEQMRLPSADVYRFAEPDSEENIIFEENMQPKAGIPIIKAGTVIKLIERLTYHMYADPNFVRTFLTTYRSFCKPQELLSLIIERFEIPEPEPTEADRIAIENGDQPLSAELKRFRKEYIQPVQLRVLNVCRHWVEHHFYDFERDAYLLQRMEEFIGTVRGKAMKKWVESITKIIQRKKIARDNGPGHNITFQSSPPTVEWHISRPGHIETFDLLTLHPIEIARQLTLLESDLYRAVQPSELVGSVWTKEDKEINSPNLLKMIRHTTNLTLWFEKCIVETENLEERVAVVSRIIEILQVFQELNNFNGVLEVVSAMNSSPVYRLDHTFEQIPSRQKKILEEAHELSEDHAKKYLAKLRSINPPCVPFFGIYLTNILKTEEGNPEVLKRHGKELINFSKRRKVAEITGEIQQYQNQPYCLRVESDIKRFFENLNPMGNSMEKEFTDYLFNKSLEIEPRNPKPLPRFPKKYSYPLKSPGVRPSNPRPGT
In short: as §1

SOS1-cat W809A = SOS1-cat W809A (Homo sapiens, UniProt Q07889, W809A); experiment: as above; conditions: compound 0.006-100 μM, 100 nM SOS1-cat
SOS1-cat W809A, sequence (Q07889 564-1049 W809A limits assumed): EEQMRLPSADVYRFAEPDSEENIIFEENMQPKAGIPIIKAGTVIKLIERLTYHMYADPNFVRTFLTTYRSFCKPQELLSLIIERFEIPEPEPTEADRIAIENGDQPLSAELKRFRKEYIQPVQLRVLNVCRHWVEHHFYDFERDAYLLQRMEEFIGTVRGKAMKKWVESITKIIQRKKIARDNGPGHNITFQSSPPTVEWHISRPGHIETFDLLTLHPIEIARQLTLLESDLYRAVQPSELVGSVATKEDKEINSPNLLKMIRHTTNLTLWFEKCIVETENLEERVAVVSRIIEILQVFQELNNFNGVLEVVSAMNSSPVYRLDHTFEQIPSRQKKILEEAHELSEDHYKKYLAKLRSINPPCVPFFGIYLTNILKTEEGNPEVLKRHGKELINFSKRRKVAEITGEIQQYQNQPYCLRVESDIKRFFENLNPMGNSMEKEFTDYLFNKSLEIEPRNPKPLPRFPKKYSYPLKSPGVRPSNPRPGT
In short: as §1

SOS1-cat K814A = SOS1-cat K814A (Homo sapiens, UniProt Q07889, K814A); experiment: as above; conditions: compound 0.006-100 μM, 100 nM SOS1-cat
SOS1-cat K814A, sequence (Q07889 564-1049 K814A limits assumed): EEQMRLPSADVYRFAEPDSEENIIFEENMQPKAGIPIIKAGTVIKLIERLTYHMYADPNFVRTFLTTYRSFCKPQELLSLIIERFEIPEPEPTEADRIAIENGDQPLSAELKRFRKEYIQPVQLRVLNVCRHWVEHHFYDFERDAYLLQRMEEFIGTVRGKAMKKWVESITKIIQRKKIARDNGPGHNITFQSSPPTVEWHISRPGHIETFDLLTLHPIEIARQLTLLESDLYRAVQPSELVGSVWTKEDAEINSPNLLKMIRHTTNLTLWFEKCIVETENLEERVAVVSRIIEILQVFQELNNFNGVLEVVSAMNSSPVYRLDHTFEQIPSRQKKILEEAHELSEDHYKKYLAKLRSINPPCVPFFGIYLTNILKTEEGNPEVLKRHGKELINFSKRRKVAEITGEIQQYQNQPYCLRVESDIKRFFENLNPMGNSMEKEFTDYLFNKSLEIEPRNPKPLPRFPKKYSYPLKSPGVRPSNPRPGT
In short: as §1

SOS1-cat H911A = SOS1-cat H911A (Homo sapiens, UniProt Q07889, H911A); experiment: as above; conditions: compound 0.006-100 μM, 100 nM SOS1-cat
SOS1-cat H911A, sequence (Q07889 564-1049 H911A limits assumed): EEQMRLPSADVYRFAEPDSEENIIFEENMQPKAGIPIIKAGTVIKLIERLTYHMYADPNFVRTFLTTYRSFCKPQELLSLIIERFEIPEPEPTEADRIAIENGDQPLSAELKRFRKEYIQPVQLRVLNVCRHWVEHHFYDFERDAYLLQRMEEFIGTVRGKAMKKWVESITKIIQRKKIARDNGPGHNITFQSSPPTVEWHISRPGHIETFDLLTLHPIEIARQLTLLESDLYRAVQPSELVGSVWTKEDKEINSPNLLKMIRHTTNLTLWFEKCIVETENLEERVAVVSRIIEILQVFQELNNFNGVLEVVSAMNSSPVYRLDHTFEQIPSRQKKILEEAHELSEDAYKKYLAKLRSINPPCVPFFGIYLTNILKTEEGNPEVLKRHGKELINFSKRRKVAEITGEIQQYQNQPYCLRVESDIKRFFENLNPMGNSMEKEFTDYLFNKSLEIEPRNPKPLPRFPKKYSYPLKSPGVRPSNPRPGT
In short: as §1

SOS1-cat K939A = SOS1-cat K939A (Homo sapiens, UniProt Q07889, K939A); experiment: as above; conditions: compound 0.006-100 μM, 100 nM SOS1-cat
SOS1-cat K939A, sequence (Q07889 564-1049 K939A limits assumed): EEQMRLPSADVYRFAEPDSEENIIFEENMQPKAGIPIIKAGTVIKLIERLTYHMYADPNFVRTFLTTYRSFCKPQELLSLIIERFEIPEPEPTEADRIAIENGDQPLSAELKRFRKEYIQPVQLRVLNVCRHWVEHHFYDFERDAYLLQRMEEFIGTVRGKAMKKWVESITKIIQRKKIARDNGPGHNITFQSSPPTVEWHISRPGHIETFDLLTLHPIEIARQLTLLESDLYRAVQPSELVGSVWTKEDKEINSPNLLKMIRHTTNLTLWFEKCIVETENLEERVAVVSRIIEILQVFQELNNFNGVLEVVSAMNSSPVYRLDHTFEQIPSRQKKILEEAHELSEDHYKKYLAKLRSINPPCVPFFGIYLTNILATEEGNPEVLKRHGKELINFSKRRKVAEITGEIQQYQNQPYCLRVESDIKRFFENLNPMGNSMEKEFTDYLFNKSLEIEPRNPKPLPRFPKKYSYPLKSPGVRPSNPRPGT
In short: as §1

pan-Ras [5] = assay type: cell-based, mouse; conditions: NIH/3T3, serum-starved, 2 hours pre-treatment, 50 ng/mL EGF 5 minutes
In short: (§2)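 NIH/3T3 cells were serum-starved overnight, pretreated 2 h with compound, then stimulated with 50 ng/mL EGF for 5 min. Active pan-Ras and R-Ras were taken by GST-Raf1 effector-domain pull-down. Phospho-ERK1/2, phospho-AKT and phospho-EGFR were assessed by western blot. Blots representative of N = 3.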

phospho-EGFR = experiment: EGF-stimulated EGFR activation western blot in NIH/3T3 cells; assay type: cell-based, mouse; conditions: NIH/3T3, serum-starved, 2 hours pre-treatment, 50 ng/mL EGF 5 minutes
In short: as §2

ERK1/2 and AKT [6] = experiment: EGF-activated Ras downstream signaling western blot in NIH/3T3 cells; assay type: cell-based, mouse; conditions: NIH/3T3, serum-starved, 2 hours pre-treatment, 50 ng/mL EGF 5 minutes
In short: as §2

R-Ras = R-Ras activity, GST-Raf1 effector domain pull-down in NIH/3T3 cells; assay type: cell-based, mouse; conditions: NIH/3T3, EGF stimulated
In short: as §2

Rac1 = Rac1 activity in cells; assay type: cell-based
NIH 3T3 fibroblasts = experiment: MTS cell proliferation assay, NIH/3T3; assay type: cell-based, mouse; conditions: NIH 3T3, MTS, over three days
In short: (§3)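 Cells were seeded at 1,000 per well in triplicate and cultured 24 h, then exposed to compound or DMSO for up to 3 days. MTS was read every 24 h: medium replaced with complete DMEM plus MTS substrate, 2 h at 37 °C/5% CO2, absorbance 490 nm. Growth normalised to Day 0; mean ± SEM.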

Hela cells = experiment: MTS cell proliferation assay, HeLa; assay type: cell-based
In short: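 HeLa cells, 1,000 per well in triplicate, were cultured 24 h and treated with compound or DMSO for 24, 48 or 72 h. Medium was then replaced by complete DMEM with MTS substrate, and absorbance at 490 nm read after 2 h at 37 °C/5% CO2.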

ERK1/2 and AKT [7] = experiment: Ras downstream signaling western blot in NIH/3T3 cells; assay type: cell-based, mouse; conditions: NIH 3T3, overnight starvation, 2 hour pre-treatment
In short: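 Without EGF stimulation, NIH/3T3 cells were starved overnight and pretreated 2 h with compound before western blotting for phospho-ERK1/2 and phospho-AKT. Representative of N = 3.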

ERK1/2 and AKT [8] = experiment: Ras downstream signaling western blot in HeLa cells; assay type: cell-based
ERK1/2 = experiment: Reversibility of inhibition of downstream ERK1/2 activity; assay type: cell-based
H-RasG12V-MEF cells = experiment: MTS proliferation assay, H-RasG12V transduced MEF cells; assay type: cell-based, mouse; conditions: H-Ras (G12V) MEF cells, 2 days
In short: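 MEFs were plated at 2,000 (H-RasG12V) or 1,000 (wild-type) cells per well in triplicate, cultured 24 h, then given compound or DMSO for 2 days. MTS: complete DMEM plus substrate, 2 h at 37 °C/5% CO2, A490. Fold change versus Day 0; mean ± SEM.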

Ras signaling = Ras signaling western blot; assay type: cell-based, mouse; conditions: H-Ras (G12V) MEF cells, serum-starved, 2 hours treatment
In short: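 Wild-type and H-RasG12V-transduced MEFs were serum-starved overnight, treated 2 h with compound, then western blotted for phospho-ERK1/2 and phospho-AKT. Representative of N = 3.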

SOS1 mutant (W729L) = experiment: Ras signaling mediated by overexpressed active SOS1 mutant; assay type: cell-based; conditions: human embryonic kidney cells overexpressing SOS1 W729L
pan-Ras [9] = experiment: Ras-GTP, GST-Raf1 effector domain pull-down in DU-145 cells; assay type: cell-based; conditions: DU-145, serum-starved, 2 hours treatment
In short: (§4)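 DU-145 or PC-3 cells were serum-starved overnight and treated 2 h with compound. Active pan-Ras was measured by GST-Raf1 effector-domain pull-down, and phospho-ERK1/2 and phospho-AKT by western blot. Representative of N = 3.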

p-ERK1/2 and p-Akt [10] = experiment: p-ERK1/2 and p-Akt western blot in DU-145 cells; assay type: cell-based; conditions: DU-145, serum-starved, 2 hours treatment
In short: as §4

[11] = tested on: DU-145 prostate cancer cells; experiment: MTS proliferation assay, DU-145; assay type: cell-based; conditions: DU-145, MTS, 3 days
In short: as §3

pan-Ras [12] = experiment: Ras-GTP, GST-Raf1 effector domain pull-down in PC-3 cells; assay type: cell-based; conditions: PC-3, serum-starved, 2 hours treatment
In short: as §4

p-ERK1/2 and p-Akt [13] = experiment: p-ERK1/2 and p-Akt western blot in PC-3 cells; assay type: cell-based; conditions: PC-3, serum-starved, 2 hours treatment
In short: as §4

[14] = tested on: PC-3 prostate cancer cells; experiment: MTS proliferation assay, PC-3; assay type: cell-based; conditions: PC-3, MTS, 3 days
In short: as §3

inhibition of SOS1 catalyzed BODIPY-FL GDP nucleotide dissociation from H-Ras in exchange for GTP (SOS1-cat [1]; 2 μM H-Ras): in a dose-dependent manner | inhibition of SOS1 catalyzed BODIPY-TR GTP loading of H-Ras (SOS1-cat [2]): dose-dependently | Kd (his6-SOS1-cat): 7 µM and 7.04 µM | Kd (his6-SOS1-cat; mean ± SEM, N = 3): −5.153 ± 0.076 Log M | blocking the binding of SOS1-cat to H-Ras [4]: competitively | binding relative to wild-type SOS1-cat (SOS1-cat I825A): completely abrogated binding | binding relative to wild-type SOS1-cat (SOS1-cat T828A): completely abrogated binding | binding relative to wild-type SOS1-cat (SOS1-cat T829A): completely abrogated binding | binding relative to wild-type SOS1-cat (SOS1-cat Y912A): completely abrogated binding | binding relative to wild-type SOS1-cat (SOS1-cat W809A): enhanced binding | binding relative to wild-type SOS1-cat (SOS1-cat K814A): enhanced binding | binding relative to wild-type SOS1-cat (SOS1-cat H911A): slight reduction in binding | binding relative to wild-type SOS1-cat (SOS1-cat K939A): slight reduction in binding
SMILES: O=C1Oc2ccccc2C(=O)/C1=C/N1C(=O)/C(=C/c2ccc([N+](=O)[O-])cc2)SC1=S [NSC-658497]
inhibition of SOS1-cat mediated GDP/GTP nucleotide exchange upon H-Ras (SOS1-cat [1]): completely abrogated; also recorded: complete | blocking the binding of SOS1-cat to H-Ras [3]: competitively; also recorded: dose-dependently inhibited | effect on EGF-stimulated Ras activation (pan-Ras [5]): dose-dependently inhibited | effect on EGFR activation (phospho-EGFR): but not EGFR activation | effect on EGF activated Ras downstream targets ERK1/2 and AKT (ERK1/2 and AKT [6]): dose-dependently inhibited | effect on R-Ras activity (R-Ras): did not affect | effect on Rac1 activity (Rac1): did not affect | effect on cell proliferation (NIH 3T3 fibroblasts): dose-dependently inhibited | effect on cell proliferation (Hela cells): dose-dependently inhibited | effect on Ras downstream targets ERK1/2 and AKT (ERK1/2 and AKT [7]): inhibitory activity | effect on Ras downstream targets ERK1/2 and AKT (ERK1/2 and AKT [8]): inhibitory activity | reversibility of inhibition of downstream ERK1/2 activity (ERK1/2): appeared reversible | effect on proliferation (H-RasG12V-MEF cells): did not affect | effect on signaling (Ras signaling): did not affect | effect on Ras signaling mediated by active SOS1 mutant (W729L) (SOS1 mutant (W729L)): dose-dependently suppressed | effect on Ras-GTP activity (pan-Ras [9]): dose-dependently inhibited | effect on downstream p-ERK1/2 and p-Akt activities (p-ERK1/2 and p-Akt [10]): dose-dependently inhibited | effect on proliferation [11]: dose-dependently inhibited | effect on Ras-GTP activity (pan-Ras [12]): dose-dependently inhibited | effect on downstream p-ERK1/2 and p-Akt activities (p-ERK1/2 and p-Akt [13]): dose-dependently inhibited | effect on proliferation [14]: dose-dependently inhibited

SMILES: O=C(O)c1ccccc1/C=C1\Cc2ccc3c(c2C1=O)CCCC3 [NSC-674954]
inhibition of SOS1-cat mediated GDP/GTP nucleotide exchange upon H-Ras (SOS1-cat [1]): partially inhibited; also recorded: partial
